Converted amounts (≈) assume the structure as drawn.
Key:
[1] = system: Staphylococcus haemolyticus; test: Antimicrobial activity against Staphylococcus haemolyticus 1949819 B-M isolated from patient with pyelonephritis assessed as >3-log reduction in urinary bacterial titer after 4 hrs; assay type: functional, Urine
[2] = system: Staphylococcus haemolyticus; test: Antimicrobial activity against Staphylococcus haemolyticus 1949819 B-M isolated from patient with pyelonephritis assessed as >3-log reduction in urinary bacterial titer after 20 hrs; assay type: functional, Urine
Enterococcus faecalis [3] = test: Antimicrobial activity against Enterococcus faecalis 2215770 B-T isolated from patient with pyelonephritis assessed as >3-log reduction in urinary bacterial titer after 16 hrs; assay type: functional, Urine
Summary of the method: (§1)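 Urine was collected before dosing and on day 3 of i.v. therapy (steady state), in 4-h intervals from infusion start (0–4 to 20–24 h), stored at −80°C and sterile filtered. It was serially diluted twofold (1:0 to 1:131,072) in the patient's drug-free pre-dose urine. Microdilution used an inoculum of 1.0 x 10^6–9.5 x 10^6 CFU/ml, incubated 18 h at 37°C, then subcultured 24 h on blood agar. The endpoint was >99.9% kill, reported as reciprocal titer.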

Escherichia coli [4] = test: Antimicrobial activity against Escherichia coli 1949825 B-K isolated from patient with pyelonephritis assessed as >3-log reduction in urinary bacterial titer after 20 hrs; assay type: functional, Urine
Summary of the method: (§2)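 Patient urine was collected on day 3 of i.v. therapy (steady state) over 4-h intervals after infusion start, stored at –80°C, and sterile filtered. It was twofold serially diluted (1:0 to 1:131,072) in the patient's own pre-dose drug-free urine, inoculated to 1.0 x 10^6–9.5 x 10^6 CFU/ml, and incubated for 18 h at 37°C. Subcultures were grown on blood agar for 24 h. The UBT is the reciprocal of the highest dilution giving >99.9% kill.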

Pseudomonas aeruginosa [5] = test: Antimicrobial activity against Pseudomonas aeruginosa 2062713 B-Q isolated from patient with pyelonephritis by Etest; assay type: functional
Escherichia coli [6] = test: Antimicrobial activity against Escherichia coli 1949825 B-K isolated from patient with pyelonephritis by Etest; assay type: functional
Escherichia coli [7] = test: Antimicrobial activity against Escherichia coli 1780063 B-A isolated from patient with pyelonephritis assessed as >3-log reduction in urinary bacterial titer after 12 hrs; assay type: functional, Urine; summary of the method: as §1
Escherichia coli [8] = test: Antimicrobial activity against Escherichia coli 2297257 B-W isolated from patient with pyelonephritis assessed as >3-log reduction in urinary bacterial titer after 8 hrs; assay type: functional, Urine
Escherichia coli [9] = test: Antimicrobial activity against Escherichia coli 1889645 B-I isolated from patient with pyelonephritis assessed as >3-log reduction in urinary bacterial titer after 4 hrs; assay type: functional, Urine
Summary of the method: (§3)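 Urine was collected on day 3 of i.v. therapy (steady state) over 4-h intervals from infusion start (0–4 to 20–24 h), stored at –80°C and sterile filtered. It was serially diluted twofold (1:0 up to 1:131,072) in the patient's own pre-dose drug-free urine. Microdilution used a final inoculum of 1.0 x 10^6 to 9.5 x 10^6 CFU/ml, incubated 18 h at 37°C in air. 10 µl was subcultured onto 5% blood Columbia agar for 24 h at 37°C. The bactericidal endpoint was >99.9% (>3-log) kill, reported as a reciprocal titer.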

[10] = T>MIC in Pseudomonas aeruginosa infected in thigh of neutropenic mouse at 500 mg/kg, iv administered every 8 hrs; assay type: functional
Enterococcus faecalis [11] = test: Antimicrobial activity against Enterococcus faecalis 2215770 B-T isolated from patient with pyelonephritis assessed as >3-log reduction in urinary bacterial titer after 24 hrs; assay type: functional, Urine; summary of the method: as §1
Escherichia coli [12] = test: Antimicrobial activity against Escherichia coli 1889646 B-F isolated from patient with pyelonephritis assessed as >3-log reduction in urinary bacterial titer after 24 hrs; assay type: functional, Urine; summary of the method: as §3
Escherichia coli [13] = test: Antimicrobial activity against Escherichia coli 2062717 B-P isolated from patient with pyelonephritis assessed as >3-log reduction in urinary bacterial titer after 20 hrs; assay type: functional, Urine
Enterococcus faecalis [14] = test: Antimicrobial activity against Enterococcus faecalis 2215767-10 B-S isolated from patient with pyelonephritis assessed as >3-log reduction in urinary bacterial titer after 4 hrs; assay type: functional, Urine; summary of the method: as §1
Escherichia coli [15] = test: Antimicrobial activity against Escherichia coli 1889647 B-H isolated from patient with pyelonephritis assessed as >3-log reduction in urinary bacterial titer after 20 hrs; assay type: functional, Urine; summary of the method: as §3
Serratia marcescens [16] = test: Antimicrobial activity against Serratia marcescens 2297260 B-U isolated from patient with pyelonephritis assessed as >3-log reduction in urinary bacterial titer after 16 hrs; assay type: functional, Urine
Escherichia coli [17] = test: Antimicrobial activity against Escherichia coli 1655646 A-Y isolated from patient with pyelonephritis assessed as >3-log reduction in urinary bacterial titer after 16 hrs; assay type: functional, Urine; summary of the method: as §1
Escherichia coli [18] = test: Antimicrobial activity against Escherichia coli 2062716 B-R isolated from patient with pyelonephritis assessed as >3-log reduction in urinary bacterial titer after 12 hrs; assay type: functional, Urine; summary of the method: as §2
Staphylococcus aureus = test: Antimicrobial activity against Staphylococcus aureus 2215767-9 B-S isolated from patient with pyelonephritis by Etest; assay type: functional
[19] = system: Staphylococcus epidermidis; test: Antimicrobial activity against Staphylococcus epidermidis 2297262-9 B-V isolated from patient with pyelonephritis by Etest; assay type: functional
Escherichia coli [20] = test: Antimicrobial activity against Escherichia coli 1821386 B-D isolated from patient with pyelonephritis assessed as >3-log reduction in urinary bacterial titer after 12 hrs; assay type: functional, Urine; summary of the method: as §3
[21] = system: Staphylococcus epidermidis; test: Antimicrobial activity against Staphylococcus epidermidis 1949822 B-J isolated from patient with pyelonephritis assessed as >3-log reduction in urinary bacterial titer after 8 hrs; assay type: functional, Urine
Serratia marcescens [22] = test: Antimicrobial activity against Serratia marcescens 2297260 B-U isolated from patient with pyelonephritis assessed as >3-log reduction in urinary bacterial titer after 8 hrs; assay type: functional, Urine
Escherichia coli [23] = test: Antimicrobial activity against Escherichia coli 1780064 A-X isolated from patient with pyelonephritis assessed as >3-log reduction in urinary bacterial titer after 8 hrs; assay type: functional, Urine; summary of the method: as §3
Enterococcus faecalis [24] = test: Antimicrobial activity against Enterococcus faecalis 2215767-10 B-S isolated from patient with pyelonephritis assessed as >3-log reduction in urinary bacterial titer after 8 hrs; assay type: functional, Urine; summary of the method: as §1
Enterococcus faecalis [25] = test: Antimicrobial activity against Enterococcus faecalis 2297262-10 B-V isolated from patient with pyelonephritis assessed as >3-log reduction in urinary bacterial titer after 8 hrs; assay type: functional, Urine; summary of the method: as §1
Escherichia coli [26] = test: Antimicrobial activity against Escherichia coli 1889647 B-H isolated from patient with pyelonephritis assessed as >3-log reduction in urinary bacterial titer after 4 hrs; assay type: functional, Urine; summary of the method: as §3
Escherichia coli [27] = test: Antimicrobial activity against Escherichia coli 1821386 B-D isolated from patient with pyelonephritis assessed as >3-log reduction in urinary bacterial titer after 4 hrs; assay type: functional, Urine; summary of the method: as §3
[28] = system: Staphylococcus epidermidis; test: Antimicrobial activity against Staphylococcus epidermidis 1949822 B-J isolated from patient with pyelonephritis assessed as >3-log reduction in urinary bacterial titer after 24 hrs; assay type: functional, Urine
Pseudomonas aeruginosa [29] = test: Antimicrobial activity against Pseudomonas aeruginosa 2062713 B-Q isolated from patient with pyelonephritis assessed as >3-log reduction in urinary bacterial titer after 24 hrs; assay type: functional, Urine
Escherichia coli [30] = test: Antimicrobial activity against Escherichia coli 2062716 B-R isolated from patient with pyelonephritis assessed as >3-log reduction in urinary bacterial titer after 24 hrs; assay type: functional, Urine; summary of the method: as §2
Enterococcus faecalis [31] = test: Antimicrobial activity against Enterococcus faecalis 2215767-10 B-S isolated from patient with pyelonephritis assessed as >3-log reduction in urinary bacterial titer after 24 hrs; assay type: functional, Urine; summary of the method: as §1
[32] = system: Staphylococcus epidermidis; test: Antimicrobial activity against Staphylococcus epidermidis 1949822 B-J isolated from patient with pyelonephritis assessed as >3-log reduction in urinary bacterial titer after 20 hrs; assay type: functional, Urine
Pseudomonas aeruginosa [33] = test: Antimicrobial activity against Pseudomonas aeruginosa 2062713 B-Q isolated from patient with pyelonephritis assessed as >3-log reduction in urinary bacterial titer after 20 hrs; assay type: functional, Urine

Q: With `C[C@@H](O)[C@H]1C(=O)N2C(C(=O)O)=C(S[C@@H]3CN[C@H](CNS(N)(=O)=O)C3)[C@H](C)[C@H]12` [DORIPENEM] as the compound, how does the urinary bactericidal titer [1] read?
A: 512 reciprocal titer

Q: What about the urinary bactericidal titer [2] of the same compound?
A: 2048 reciprocal titer

Q: And the urinary bactericidal titer (Enterococcus faecalis [3])?
A: 512 reciprocal titer

Q: And the urinary bactericidal titer (Escherichia coli [4])?
A: 4096 reciprocal titer

Q: What about the MIC (Pseudomonas aeruginosa [5]) of the same compound?
A: 0.5 µg/mL (≈ 1.19 µM)

Q: What about the MIC (Escherichia coli [6]) of the same compound?
A: 0.03 µg/mL (≈ 0.0713 µM)

Q: And the urinary bactericidal titer (Escherichia coli [7])?
A: 4096 reciprocal titer

Q: What about the urinary bactericidal titer (Escherichia coli [8]) of the same compound?
A: 2048 reciprocal titer

Q: And the urinary bactericidal titer (Escherichia coli [9])?
A: 65500 reciprocal titer

Q: What about the “fT>MIC” value [10] of the same compound?
A: 20%

Q: And the urinary bactericidal titer (Enterococcus faecalis [11])?
A: 512 reciprocal titer

Q: What about the urinary bactericidal titer (Escherichia coli [12]) of the same compound?
A: 65500 reciprocal titer

Q: And the urinary bactericidal titer (Escherichia coli [13])?
A: 32800 reciprocal titer

Q: Which Time (Enterococcus faecalis [14]) does the source give for `C[C@H]1COc2c(N3CCN(C)CC3)c(F)cc3c(=O)c(C(=O)O)cn1c23.C[C@H]1COc2c(N3CCN(C)CC3)c(F)cc3c(=O)c(C(=O)O)cn1c23.O` [LEVOFLOXACIN] here?
A: 0 h

Q: What about the urinary bactericidal titer (Escherichia coli [15]) of the same compound?
A: 512 reciprocal titer

Q: And the urinary bactericidal titer (Serratia marcescens [16])?
A: 128 reciprocal titer

Q: And the urinary bactericidal titer (Escherichia coli [17])?
A: 1024 reciprocal titer

Q: What about the urinary bactericidal titer (Escherichia coli [18]) of the same compound?
A: 512 reciprocal titer

Q: What about the MIC (Staphylococcus aureus) of the same compound?
A: > 32 µg/mL

Q: And the MIC [19]?
A: > 32 µg/mL

Q: What about the urinary bactericidal titer (Escherichia coli [20]) of the same compound?
A: 2048 reciprocal titer

Q: And the urinary bactericidal titer [21]?
A: 4 reciprocal titer

Q: And the urinary bactericidal titer (Serratia marcescens [22])?
A: 256 reciprocal titer

Q: What about the urinary bactericidal titer (Escherichia coli [23]) of the same compound?
A: 512 reciprocal titer

Q: What about the urinary bactericidal titer (Enterococcus faecalis [24]) of the same compound?
A: 0 reciprocal titer

Q: And the urinary bactericidal titer (Enterococcus faecalis [25])?
A: 0 reciprocal titer

Q: What about the urinary bactericidal titer (Escherichia coli [26]) of the same compound?
A: 2048 reciprocal titer

Q: What about the urinary bactericidal titer (Escherichia coli [27]) of the same compound?
A: 2048 reciprocal titer

Q: And the urinary bactericidal titer [28]?
A: 1 reciprocal titer

Q: And the urinary bactericidal titer (Pseudomonas aeruginosa [29])?
A: 2 reciprocal titer

Q: What about the urinary bactericidal titer (Escherichia coli [30]) of the same compound?
A: 64 reciprocal titer

Q: What about the Time (Enterococcus faecalis [31]) of the same compound?
A: 0 h

Q: What about the urinary bactericidal titer [32] of the same compound?
A: 2 reciprocal titer

Q: And the urinary bactericidal titer (Pseudomonas aeruginosa [33])?
A: 4 reciprocal titer

From ChEMBL document CHEMBL1649151, “Urinary bactericidal activity of Doripenem versus that of levofloxacin in patients with complicated urinary tract infections or pyelonephritis” (Antimicrob Agents Chemother, 2009)
